A selection: hits, their analogues and other compounds. The true share with any hit is near 2.1%.
FGF22 binding: binders of human FGF22 protein, primary screen, FGF22 synaptogenesis inhibitor project, biophysical, thermal shift, single point; Fibroblast growth factor 22 (Homo sapiens), Q9HCT0; recombinant FGF22 thermal shift, SYPRO orange fluorescence; percent of sucrose octasulfate shift, DMSO zero; activity (Tm shift, normalised), % at 9.99 µM; actives 1.5% (n = 340,000);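 active = mean Tm shift, scaled 0 neutral to 100 positive control, at about 1.3% or above, every replicate too, limit read from the data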
FN deposition inh: inhibitors of fibronectin matrix deposition, primary screen, AH1F cells, Alexa488-fibronectin fluorescence, plate reader | AH1F fibroblasts, overnight | inhibition, % at 12.6 µM | actives 0.086% (n = 350,000);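 active = mean inhibition across replicates of 30% or more, regardless of how many single replicates reach that level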
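Assay system: AH1F fibroblast monolayer, labelled fibronectin deposition. Amount: 10000 cells per well. Also added: labelled fibronectin 24 nM. Compound: single-point pinned compound. Incubation: cell attachment 1 h, compound and FN exposure overnight. Detection: fluorescence after three HBSS washes, excitation 485 nm, emission 525 nm. Read-out: inhibition of fibronectin deposition signal.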
ERp5 block: inhibitors of ERp5-driven insulin aggregation, primary screen, biochemical, turbidity, absorbance 650 nm, single point. Protein disulfide-isomerase A6 (Homo sapiens), Q15084. 90 min. inhibition, % at 9.99 µM. actives 0.05% (n = 350,000). AID 651711, 2012;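 active = mean replicate inhibition above about 25%, with every replicate also reaching it, limit read from the data, passing the limit was not always enough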
AF4-AF9 inh: inhibitors of AF4 peptide binding to AF9, primary screen, biochemical, AlphaScreen, biotin-AF4 peptide, FLAG-AF9, single point; actives 0.47% (n = 350,000); inhibition, % at 10 µM; Protein AF-9 (Homo sapiens), P42568;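 active = every replicate reaching a set inhibition limit, whatever the replicate mean, cut at about 25% in these data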
PDI turbidity: inhibitors of human PDI, primary screen, biochemical, turbidity, single point, plate reader; PDI insulin aggregation turbidity, A650, 90 min; Protein disulfide-isomerase (Homo sapiens), P07237; inhibition, % at 10 µM; actives 0.052% (n = 350,000);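 active = mean inhibition across replicates of 30% or more, whatever share of single replicates reach that level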
Target sequence (P07237 whole entry, looked up): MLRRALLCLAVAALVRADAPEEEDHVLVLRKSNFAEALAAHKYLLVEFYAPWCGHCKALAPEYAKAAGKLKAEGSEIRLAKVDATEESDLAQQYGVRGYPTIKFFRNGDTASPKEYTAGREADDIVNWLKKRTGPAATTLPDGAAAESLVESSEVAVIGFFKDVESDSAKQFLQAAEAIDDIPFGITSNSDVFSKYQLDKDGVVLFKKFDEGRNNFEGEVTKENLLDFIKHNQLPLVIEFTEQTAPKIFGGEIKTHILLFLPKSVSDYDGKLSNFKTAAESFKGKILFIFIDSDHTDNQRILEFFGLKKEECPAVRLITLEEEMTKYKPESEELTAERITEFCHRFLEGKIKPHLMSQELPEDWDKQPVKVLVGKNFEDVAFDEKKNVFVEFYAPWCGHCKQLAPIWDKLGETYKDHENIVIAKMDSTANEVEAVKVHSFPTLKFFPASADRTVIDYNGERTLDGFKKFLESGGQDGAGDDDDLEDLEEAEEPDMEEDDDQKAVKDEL
ARNT-TACC3 inh: disruptors of ARNT/TACC3 protein interaction, primary screen, biochemical, AlphaScreen, single concentration | actives 0.66% (n = 390,000) | AlphaScreen His-ARNT PAS-B/GST-TACC3 binding, luminescence; TACC3 fragment carries E629A point mutation | inhibition, % at 9.99 µM | Transforming acidic coiled-coil-containing protein 3 (Homo sapiens), Q9Y6A5;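 active = mean inhibition of replicates at least 50% and at least half of replicates each reaching 50%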
Hits are given with their value; – = inactive; · = not tested or not shown; + = active, no number.

SMILES | FGF22 binding | FN deposition inh | ERp5 block | AF4-AF9 inh | PDI turbidity | ARNT-TACC3 inh
O=C(NCCCn1ccnc1)C1CC(c2ccccc2Cl)=NO1 (stereo not given) | – | – | – | 28.3 | – | –
Cc1ccc(C)c2c1c1ccccc1n2C | – | – | – | · | – | –
COc1ccc(NS(=O)(=O)c2cc(NC(=O)CCNC(=O)c3ccco3)ccc2OC)cc1 | – | – | – | 25 | – | –
COCc1[nH][nH]c(=O)c1C=Nc1ccccc1 | · | – | · | · | – | ·
CC(C)(C)c1ccc(OCC(=O)N/N=C/C2CC=CCC2)cc1 (stereo not given) | – | – | – | – | – | 24.7
C[C@H](NC(=O)c1ccccc1)C(=O)Nc1nc(-c2ccccn2)cs1 | 43 | – | – | – | – | 64
CC(C)(C)Nc1scc(-c2ccccc2)[n+]1-c1ccccc1 | – | – | – | 28 | – | –
COCC(=O)Nc1ccc2c(c1)C(=O)N(C)[C@H]1CC[C@H](CC(=O)NCc3ccccc3Cl)O[C@H]1CO2 | – | – | · | · | · | –
C[C@@H]1CN([C@H](C)CO)C(=O)c2cc(NC(=O)Nc3ccc(F)cc3)ccc2O[C@@H](C)CCCCO[C@@H]1CN(C)C(=O)c1ccccc1 | 1.4 | · | – | – | · | –
C[C@@H]1CN([C@@H](C)CO)S(=O)(=O)c2ccc(Br)cc2O[C@@H]1CN(C)Cc1ccccc1 | – | · | – | – | · | –
CN1C(=O)c2cc(NC(=O)c3cccs3)ccc2OC[C@@H]2O[C@@H](CC(=O)NCCN3CCCCC3)CC[C@H]21 | – | – | – | – | · | –
COc1ccc(S(=O)(=O)N2CCOCC2)cc1NC(=O)C1CCCN1C(=O)c1cccs1 (stereo not given) | – | – | – | – | – | –
CCC(=O)N1CC2(C1)[C@H](c1ccccc1)[C@H](CO)N2Cc1cc(F)ccc1F | – | · | – | – | · | ·
CCOC(=O)c1cnc(-n2nc(C)cc2C)nc1N1CCOCC1 | · | – | · | · | – | 49.7
CCOC(=O)c1cnc(-n2nc(C)cc2C)nc1Oc1ccccc1F | – | – | – | – | – | ·
CC1(C)CC(=O)C2=C(C1)OC1=C(C(=O)CC(C)(C)C1)C2c1ccc(O)cc1O | · | – | · | · | 77 | –
COc1ccccc1-c1cc(C(F)(F)F)nc(S(=O)(=O)CCCC(=O)NCc2ccc(F)cc2)n1 | 1.4 | – | – | – | – | –
COc1ccc2nc(Nc3nc(C)c(C(C)=O)s3)sc2c1 | · | – | · | · | – | –
CCC1(c2ccc(F)cc2)NC(=O)N(CC(=O)Nc2cc(S(=O)(=O)N(C)C)ccc2Cl)C1=O (stereo not given) | 44 | – | – | – | – | –
CCc1ccc(Nc2ccc(C(N)=O)cc2[N+](=O)[O-])cc1 | 44 | – | – | – | – | –
COc1ccc(/C=C/C(=O)O)cc1Cl | – | – | – | 42.5 | – | –
CC(C)(C)c1cnnn1-c1ccc(/C=N/Nc2ccc([N+](=O)[O-])cc2)cc1 | 43 | – | – | – | – | –
CC(=O)N/N=C(\C)c1ccc2c(c1)OCCO2 | 43 | – | – | – | – | –
COc1cccc(-c2c[nH]c(=O)[nH]c2=O)c1 | – | – | – | – | – | –
C[C@@H]1CN([C@H](C)CO)C(=O)c2cc(C#Cc3ccccc3F)cnc2O[C@H]1CN(C)C | – | · | – | – | · | –
SMILES | FGF22 binding | FN deposition inh | ERp5 block | AF4-AF9 inh | PDI turbidity | ARNT-TACC3 inh
COc1ccccc1-c1ccc([C@@H]2[C@@H](C#N)N(C(=O)C3CC3)[C@H]2CO)cc1 | – | – | – | – | · | –
COc1cc(C(=O)NC(=S)NNC(=O)c2cnccn2)cc(OC)c1OC | · | – | · | · | – | 65
COc1cc(NC(=O)c2cccc(C)c2)c(OC)cc1NC(=O)CN1CCCCC1 | 43.4 | – | – | – | – | –
C[C@H](CO)N1C[C@H](C)[C@@H](CN(C)Cc2ccc(C(=O)Nc3ccccc3N)cc2)Oc2ccc(NS(=O)(=O)c3cccs3)cc2CC1=O | – | · | – | – | · | –
CC1(C)CC(=O)C2=C(C1)N(c1ccc(F)cc1)C(=O)CC2c1ccccc1 (stereo not given) | · | – | · | · | – | –
COc1ccc(NC(=S)NNC(=O)COc2ccc(Cl)cc2Cl)cc1 | · | – | · | · | – | –
CNC(=O)C[C@H]1CC[C@H]2[C@@H](COc3ccc(NC(=O)c4cc(C)on4)cc3C(=O)N2C)O1 | – | – | · | · | · | –
CC(=O)Nc1cccc(C(=O)NNC(=O)c2ccc(NS(=O)(=O)c3cccs3)cc2)c1 | – | – | – | – | – | ·
COc1ccc(NC(=S)NC(=O)c2ccccc2Cl)cc1 | 43 | – | – | – | – | –
Cc1cc(NC(=O)NCc2ccccc2)c(=O)n(Cc2ccc(F)cc2)c1 | – | – | – | – | – | 48
COc1ccccc1CN1C[C@@H]2N[C@H](C1)C2c1ccc(/C=C/c2ccccc2)cc1 (stereo not given in full) | · | – | – | 30 | · | ·
CCCCNc1cc(NC(C)=O)cc2cc(OC)c(OC)cc12 | · | · | · | · | – | –
CC(=O)N(C)C[C@H]1Oc2ccc(N(C)C)cc2CC(=O)N(C)C[C@H]1C | · | – | · | · | · | ·
O=S(=O)(NCC[C@H]1CC[C@H](NS(=O)(=O)c2cccc(F)c2)[C@@H](CO)O1)c1cccc(F)c1 | – | · | – | – | · | ·
O=C(CN1CCN(Cc2ccc(Cl)cc2)C1=O)NCc1cccs1 | 44 | – | – | · | – | –
O=C(CN1CCN(Cc2ccccc2)CC1)Nc1cccc(S(=O)(=O)N2CCCCCC2)c1 | 43 | – | – | – | – | ·
COc1cccc(-c2ccc3c(c2)[C@@H]2[C@@H](CCN2S(=O)(=O)c2cn(C)cn2)[C@@H](CO)N3)c1 | – | – | – | – | · | +
COc1ccc(C(=O)C2CCCN(C(=O)COc3ccc(C(C)=O)cc3)C2)cc1F (stereo not given) | 44 | – | – | – | – | –
CCOC(=O)N/N=C/c1ccc(N(CC)CC)cc1O | · | – | · | · | – | –
O=C(C[C@H]1C=C[C@@H](NC(=O)CN2CCOCC2)[C@@H](CO)O1)NC1CCC1 | – | – | – | – | · | –
